Data set [1] deals with M14. Put plainly: Cytotoxicity against human M14 cells at 100 uM after 72 hrs by CellTiter-Glo luminescence assay. The class given is functional. To be noted: M14, 72 h. Summed up:
(§1)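 1250 cells per well in serum-free medium (F12 for CHO-K1 and A549, DMEM for M14). Compounds given as 10-point 1:3 serial dilutions from a 300 µM stock, plus a gefitinib control. Incubated 72 h at 37 °C, 5% CO2. CellTiter-Glo added for 15 min at room temperature, then luminescence read. Viability normalized to media-only wells (0%) and 1% DMSO wells (100%). Run in triplicate.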
(In general: Cellular ATP, detected with luciferase, serves as a proxy for viable cell number.)

The nature of data set [2]: Cytotoxicity against CHOK1 cells at 100 uM after 72 hrs by CellTiter-Glo luminescence assay. The class given is cell-based, Cricetulus griseus. Particulars: chinese hamster, CHO-K1 cells; read-out: INH. The method, boiled down:
as §1

Data set [3] has as its system A549. Put plainly: Cytotoxicity against human A549 cells at 100 uM after 72 hrs by CellTiter-Glo luminescence assay. It is filed as functional. Particulars: A549, 72 h. The method, boiled down: as §1
Data set [4] relates to A549. As to the kind of experiment: Cytotoxicity against human A549 cells after 72 hrs by CellTiter-Glo luminescence assay. The class given is functional, cell-based. To be noted: A549, 72 h. The method, boiled down: as §1
Data set [5] in a line: Cytotoxicity against CHOK1 cells after 72 hrs by CellTiter-Glo luminescence assay. To be noted: Cricetulus griseus, CHO-K1, 72 h. The class given is cell-based. Summed up: as §1
The test system of data set [6] is M14. Put plainly: Cytotoxicity against human M14 cells after 72 hrs by CellTiter-Glo luminescence assay. It is filed as functional, cell-based. Particulars: for IC50: M14, 72 h. The method, boiled down:
as §1

The target of data set [7] is T1, Protein deacetylase HDAC6 (Homo sapiens) (UniProt Q9UBN7).
T1 sequence (whole entry): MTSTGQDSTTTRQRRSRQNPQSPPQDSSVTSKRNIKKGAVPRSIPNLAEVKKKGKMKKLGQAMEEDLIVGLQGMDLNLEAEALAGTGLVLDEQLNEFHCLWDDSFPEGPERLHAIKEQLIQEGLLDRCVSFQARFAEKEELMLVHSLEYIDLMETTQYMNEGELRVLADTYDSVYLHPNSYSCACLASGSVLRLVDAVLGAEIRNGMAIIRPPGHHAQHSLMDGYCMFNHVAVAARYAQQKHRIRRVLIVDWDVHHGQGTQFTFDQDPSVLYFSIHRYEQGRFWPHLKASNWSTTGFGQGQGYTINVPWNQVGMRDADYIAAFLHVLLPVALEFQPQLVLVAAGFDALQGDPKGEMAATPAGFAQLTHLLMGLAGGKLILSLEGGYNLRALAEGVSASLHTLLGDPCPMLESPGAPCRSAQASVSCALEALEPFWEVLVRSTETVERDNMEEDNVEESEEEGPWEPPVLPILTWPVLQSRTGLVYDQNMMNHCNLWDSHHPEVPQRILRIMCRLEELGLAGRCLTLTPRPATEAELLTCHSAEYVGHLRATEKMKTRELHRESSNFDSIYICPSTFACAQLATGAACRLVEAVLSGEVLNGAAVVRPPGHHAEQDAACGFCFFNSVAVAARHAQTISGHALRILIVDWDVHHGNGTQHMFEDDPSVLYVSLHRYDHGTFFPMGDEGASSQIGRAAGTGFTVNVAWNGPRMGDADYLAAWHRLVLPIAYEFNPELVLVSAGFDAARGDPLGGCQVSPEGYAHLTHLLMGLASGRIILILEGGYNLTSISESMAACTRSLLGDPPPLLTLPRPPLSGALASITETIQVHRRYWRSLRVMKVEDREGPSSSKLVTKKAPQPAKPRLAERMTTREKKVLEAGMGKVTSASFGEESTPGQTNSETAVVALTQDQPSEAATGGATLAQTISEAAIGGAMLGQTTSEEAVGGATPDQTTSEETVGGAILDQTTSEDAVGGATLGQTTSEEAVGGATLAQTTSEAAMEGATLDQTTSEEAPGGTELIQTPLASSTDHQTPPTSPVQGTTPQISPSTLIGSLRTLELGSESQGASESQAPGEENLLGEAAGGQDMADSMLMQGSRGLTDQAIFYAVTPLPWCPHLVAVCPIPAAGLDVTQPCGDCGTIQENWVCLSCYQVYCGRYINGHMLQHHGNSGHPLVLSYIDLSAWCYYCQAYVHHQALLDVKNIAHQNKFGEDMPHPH
As to the kind of experiment: Inhibition of HDAC6 (unknown origin) up to 100 uM.

The target of data set [8] is Histone deacetylase 1 (Homo sapiens) (UniProt Q13547). Put plainly: Inhibition of HDAC1 (unknown origin) up to 100 uM.
The target in data set [9] is Histone deacetylase 2 (Homo sapiens) (UniProt Q92769). As to the kind of experiment: Inhibition of HDAC2 (unknown origin) up to 100 uM.
Data set [10] relates to M14. As to the kind of experiment: Cytotoxicity against human M14 cells assessed as cell viability at 100 uM after 48 hrs by CellTiter-Glo luminescence assay. It is filed as functional, cell-based. Summed up: (§2)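 M14 cells, 1250 per well, in serum-free DMEM. Compounds given in 10-point 1:3 dilution series starting at 100 µM; controls were gefitinib, doxorubicin and ionomycin. Incubated at 37 °C, 5% CO2. CellTiter-Glo luminescence read at 4, 24, 48 and 72 h. Viability normalized to media-only wells and 1% DMSO-treated wells.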

Data set [11] concerns M14. As to the kind of experiment: Cytotoxicity against human M14 cells assessed as cell viability at 100 uM after 24 hrs by CellTiter-Glo luminescence assay. The class given is functional, cell-based. The method, boiled down:
as §2

Data set [12] has as its system M14. As to the kind of experiment: Cytotoxicity against human M14 cells assessed as cell viability at 100 uM after 4 hrs by CellTiter-Glo luminescence assay. The class given is functional, cell-based. Summed up:
as §2

Data set [13] is described as follows: (§3) Cytotoxicity against mouse B16F10 cells expressing p53 mutant after 48 hrs by hexosaminidase assay. It is filed as functional, cell-based. To be noted: B16-F10, 48 h. Summed up:
(§4)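 SK-MEL-28 or B16/F10 cells plated in 96-well plates, grown overnight, then treated with 0–50 µM compound for 48 h. Cells washed with PBS, given hexosaminidase substrate for 30 min at 37 °C, then developer. Absorbance read at 405 nm. Percent viability = treated/control absorbance × 100.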

A further data set relates to B16-F10. The data set is described as §3. It is filed as functional, cell-based. Summed up:
as §4

Another data set relates to SK-MEL-28. As to the kind of experiment: Cytotoxicity against human SK-MEL-28 cells expressing B-raf V600E mutant after 48 hrs by hexosaminidase assay. The class given is functional, cell-based. The method, boiled down:
as §4

Experimental findings from ChEMBL document CHEMBL3232843, “Novel pyrrolidine diketopiperazines selectively inhibit melanoma cells via induction of late-onset apoptosis” (J Med Chem, 2014) are described below.

Each structure is given as a SMILES string. Activity calls are given as the source filed them. The rule behind the calls is not given here.

Histone deacetylase 2 (Homo sapiens), sequence (Q92769 whole entry): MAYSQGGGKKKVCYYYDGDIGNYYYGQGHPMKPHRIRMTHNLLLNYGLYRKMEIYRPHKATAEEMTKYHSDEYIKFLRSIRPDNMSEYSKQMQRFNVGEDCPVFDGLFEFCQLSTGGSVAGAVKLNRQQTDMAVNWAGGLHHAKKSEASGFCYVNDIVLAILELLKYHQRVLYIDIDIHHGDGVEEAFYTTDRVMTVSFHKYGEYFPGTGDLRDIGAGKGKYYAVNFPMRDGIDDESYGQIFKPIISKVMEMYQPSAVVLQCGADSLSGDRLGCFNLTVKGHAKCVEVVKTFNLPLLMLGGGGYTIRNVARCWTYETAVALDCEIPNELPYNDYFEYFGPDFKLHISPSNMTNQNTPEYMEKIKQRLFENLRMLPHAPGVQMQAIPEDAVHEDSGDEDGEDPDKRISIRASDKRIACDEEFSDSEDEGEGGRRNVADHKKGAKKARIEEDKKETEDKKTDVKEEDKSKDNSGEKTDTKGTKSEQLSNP
Histone deacetylase 1 (Homo sapiens), sequence (Q13547 whole entry): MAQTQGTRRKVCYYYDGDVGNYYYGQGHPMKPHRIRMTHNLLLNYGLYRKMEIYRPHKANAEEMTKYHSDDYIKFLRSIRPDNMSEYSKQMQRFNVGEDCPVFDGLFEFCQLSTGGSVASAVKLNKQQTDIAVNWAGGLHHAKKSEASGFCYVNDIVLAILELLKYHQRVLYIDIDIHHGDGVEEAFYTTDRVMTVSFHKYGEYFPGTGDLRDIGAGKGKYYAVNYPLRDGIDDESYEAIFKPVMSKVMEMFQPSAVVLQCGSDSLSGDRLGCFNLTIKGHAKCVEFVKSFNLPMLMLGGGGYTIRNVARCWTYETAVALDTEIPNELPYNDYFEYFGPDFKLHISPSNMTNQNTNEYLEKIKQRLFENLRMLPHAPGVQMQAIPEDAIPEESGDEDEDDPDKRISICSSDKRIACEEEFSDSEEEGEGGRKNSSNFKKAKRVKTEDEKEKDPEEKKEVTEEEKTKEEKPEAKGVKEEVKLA

`CCC[C@@H]1CNC(=O)C(=O)N1C[C@@H]1CCCN1C[C@H](Cc1ccc(O)cc1)N1C[C@H](Cc2ccc(O)cc2)N(CC2CCCC2)C(=O)C1=O`: the inhibition – broadly, the drop in the measured response relative to a control, in per cent – at 100 µM in the data set with M14 [1] is 15%; with A549 [3], 0%. In addition, the cytotoxicity at 72 h, 100 µM in [2] came out at 7%.

Take `CCC[C@@H]1CNC(=O)C(=O)N1C[C@@H]1CCCN1C[C@H](Cc1ccc(O)cc1)N1C[C@H](Cc2ccc(O)cc2)N(CC(CC)c2ccccc2)C(=O)C1=O` (some centres undefined): the inhibition at 100 µM with M14 [1] turned out to be 10%; in the data set with A549 [3] it was 0%. The cytotoxicity at 72 h, 100 µM in data set [2] was 27%.

`CCC[C@H]1CNC(=O)C(=O)N1C[C@@H]1CCCN1C[C@@H](CC1CCCCC1)N1C[C@H](Cc2ccc(O)cc2)N(CCC23CC4CC(CC(C4)C2)C3)C(=O)C1=O`: the IC50 (with A549 [4]; in data set [5]; with M14 [6]) was greater than 50 µM in each case.

`CCC[C@@H]1CNC(=O)C(=O)N1C[C@@H]1CCCN1C[C@@H](Cc1ccc(O)cc1)N1C[C@@H](Cc2ccc(O)cc2)N(CC(CC)c2ccccc2)C(=O)C1=O` (some centres undefined): the inhibition at 100 µM was 14% with M14 [1] and 8% in the data set with A549 [3]. Further, the cytotoxicity at 72 h, 100 µM in data set [2] was 59%.

Consider `CCC[C@@H]1CNC(=O)C(=O)N1C[C@@H]1CCCN1C[C@H](Cc1ccc(O)cc1)N1C[C@@H](Cc2ccc(O)cc2)N(CC2CCCC2)C(=O)C1=O`, for which the results for the inhibition at 100 µM in the data set on M14 [1] and in the data set with A549 [3] were 3% and 5%, respectively. Moreover, the cytotoxicity at 72 h, 100 µM in data set [2] amounted to 7%.

Turning to `CCC[C@@H]1CNC(=O)C(=O)N1C[C@@H]1CCCN1C[C@@H](Cc1ccc(O)cc1)N1C[C@H](Cc2ccc(O)cc2)N(CC(CC)c2ccccc2)C(=O)C1=O` (some centres undefined), the inhibition at 100 µM came out at 7% in the data set on M14 [1] and 4% with A549 [3]. Besides, the cytotoxicity at 72 h, 100 µM in [2] was 48%.

With `O=C1NC[C@H](Cc2ccccc2)N(C[C@@H]2CCCN2C[C@H](Cc2ccccc2)N2C[C@H](Cc3ccc(O)cc3)N(CCC34CC5CC(CC(C5)C3)C4)C(=O)C2=O)C1=O`, the inhibition entry in [7], in data set [8] and in [9] was “inactive” throughout. Besides, the outcome with M14 [10] and in the data set with M14 [11] was Active. Besides, the result in the data set on M14 [12] was inactive. In addition, the 50% inhibitory concentration (IC50) – broadly, the concentration at which inhibition is half-maximal – was found to be 1.15 µM in data set [13] and 0.75 µM in the data set with M14 [6]. The inhibition entry with B16-F10, with SK-MEL-28 and in the data set on M14 [6] was “Dose-dependent effect” throughout.
